Test results published in publication PMC10806771 (Chemical Science, 2023).
“Also recorded” adds a separate entry of the source.

Assays:
trastuzumab [1] = biological target: T1, trastuzumab (Homo sapiens, UniProt P01857); experiment: Template-directed conjugation to trastuzumab, LC-FTMS analysis; format: biochemical; settings: payload transferred with Fc-III-L6Orn carbonate reactive conjugate
[2] = system: mice bearing MDA-MB-231 xenograft; experiment: [64Cu]Cu-atezolizumab PET/CT imaging study; format: in vivo, mouse; settings: 9 MBq i.v.; 2, 24, 48 h
[3] = system: mice bearing MDA-MB-231 (PD-L1hi) tumor xenograft; experiment: [64Cu]Cu-atezolizumab biodistribution study; format: in vivo, mouse; settings: n = 4, ± SD
How it was run: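 Each received an i.v. dose of 0.25 MBq labelled conjugate (0.05 μg), given with 49.95 μg unlabelled parent antibody to saturate nonspecific Fc receptors. Animals were killed at 2, 24 and 48 h; organs collected, weighed and counted, and results given as %ID g−1. Blocking group at 24 h: co-injected 2 mg unlabelled antibody per mouse. n = 4 per group.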

[4] = cited from earlier work
trastuzumab [5] = biological target: T1, trastuzumab; experiment: Random conjugation experiments with trastuzumab, LC-FTMS; format: biochemical; settings: 10 eq., 16h, RT, pH 9.5
[6] = 24 h p.i. + blocking (2 mg cold atezolizumab)

T1 sequence (P01857 1-330 isoform P01857-1): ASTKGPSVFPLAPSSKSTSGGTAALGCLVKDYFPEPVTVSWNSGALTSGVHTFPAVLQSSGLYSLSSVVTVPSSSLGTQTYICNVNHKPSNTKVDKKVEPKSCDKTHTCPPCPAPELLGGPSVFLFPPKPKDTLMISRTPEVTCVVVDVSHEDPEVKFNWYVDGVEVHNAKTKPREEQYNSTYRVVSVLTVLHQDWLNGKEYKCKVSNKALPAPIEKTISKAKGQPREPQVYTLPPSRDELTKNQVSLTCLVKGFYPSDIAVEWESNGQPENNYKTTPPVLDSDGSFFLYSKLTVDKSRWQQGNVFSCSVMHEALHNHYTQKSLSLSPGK

DCAWH N GELVWCT NH2 (disulfide) [NODAGA]
Labeled mAb (trastuzumab [1]): 97%
Selectivity Fc/Fab (trastuzumab [1]): Fc selective

[^64Cu]Cu-atezolizumab: atezolizumab-NODAGA prepared with Fc-III-L6Orn-carbonate-NODAGA, radiolabeled with copper-64
PET observations [2]: an important uptake of the radiotracer was observed in liver and in spleen; also recorded: increased contrast of the tumor over time with an optimum at 24 h
Biodistribution, Blood ([3]; 2 h p.i., i.v. 0.25 MBq): 6.3 ± 3.8 % ID g^−1
Biodistribution, Bone ([3]; 2 h p.i., i.v. 0.25 MBq): 2.5 ± 0.4 % ID g^−1
Biodistribution, Heart ([3]; 2 h p.i., i.v. 0.25 MBq): 7.8 ± 0.6 % ID g^−1
Biodistribution, Kidney ([3]; 2 h p.i., i.v. 0.25 MBq): 11.8 ± 1.3 % ID g^−1
Biodistribution, Large intestine ([3]; 2 h p.i., i.v. 0.25 MBq): 1.2 ± 0.5 % ID g^−1
Biodistribution, Liver ([3]; 2 h p.i., i.v. 0.25 MBq): 8.2 ± 0.1 % ID g^−1
Biodistribution, Lung ([3]; 2 h p.i., i.v. 0.25 MBq): 14.3 ± 1 % ID g^−1
Biodistribution, Muscle ([3]; 2 h p.i., i.v. 0.25 MBq): 1.3 ± 0.1 % ID g^−1
Biodistribution, Pancreas ([3]; 2 h p.i., i.v. 0.25 MBq): 1.8 ± 1.6 % ID g^−1
Biodistribution, Skin ([3]; 2 h p.i., i.v. 0.25 MBq): 1.1 ± 0.3 % ID g^−1
Biodistribution, Small intestine ([3]; 2 h p.i., i.v. 0.25 MBq): 3.8 ± 0.9 % ID g^−1
Biodistribution, Spleen ([3]; 2 h p.i., i.v. 0.25 MBq): 28.1 ± 4 % ID g^−1
Biodistribution, Stomach ([3]; 2 h p.i., i.v. 0.25 MBq): 1.6 ± 0.6 % ID g^−1
Biodistribution, Tumor (MDA-MB-231) ([3]; 2 h p.i., i.v. 0.25 MBq): 5 ± 1.2 % ID g^−1
Biodistribution, Blood [3, 6]: 10.9 ± 0.9 % ID g^−1
Biodistribution, Bone [3, 6]: 1.7 ± 0.1 % ID g^−1
Biodistribution, Heart [3, 6]: 4 ± 0.3 % ID g^−1
Biodistribution, Kidney [3, 6]: 4.2 ± 0.1 % ID g^−1
Biodistribution, Large intestine [3, 6]: 2.7 ± 0.2 % ID g^−1
Biodistribution, Liver [3, 6]: 5.3 ± 0.6 % ID g^−1
Biodistribution, Lung [3, 6]: 6.4 ± 0.7 % ID g^−1
Biodistribution, Muscle [3, 6]: 1 ± 0.2 % ID g^−1
Biodistribution, Pancreas [3, 6]: 3.6 ± 0.2 % ID g^−1
Biodistribution, Skin [3, 6]: 2.5 ± 0.4 % ID g^−1
Biodistribution, Small intestine [3, 6]: 2.6 ± 0.1 % ID g^−1
Biodistribution, Spleen [3, 6]: 17.9 ± 0.1 % ID g^−1
Biodistribution, Stomach [3, 6]: 1.5 ± 0.3 % ID g^−1
Biodistribution, Tumor (MDA-MB-231) [3, 6]: 4.3 ± 1 % ID g^−1
Biodistribution, Blood ([3]; 24 h p.i., i.v. 0.25 MBq): 3.1 ± 1.7 % ID g^−1
Biodistribution, Bone ([3]; 24 h p.i., i.v. 0.25 MBq): 4.2 ± 1.7 % ID g^−1
Biodistribution, Heart ([3]; 24 h p.i., i.v. 0.25 MBq): 6.8 ± 0.5 % ID g^−1
Biodistribution, Kidney ([3]; 24 h p.i., i.v. 0.25 MBq): 11.9 ± 1.3 % ID g^−1
Biodistribution, Large intestine ([3]; 24 h p.i., i.v. 0.25 MBq): 6.1 ± 0.9 % ID g^−1
Biodistribution, Liver ([3]; 24 h p.i., i.v. 0.25 MBq): 11.8 ± 1.9 % ID g^−1
Biodistribution, Lung ([3]; 24 h p.i., i.v. 0.25 MBq): 14.2 ± 1.9 % ID g^−1
Biodistribution, Muscle ([3]; 24 h p.i., i.v. 0.25 MBq): 2.8 ± 0.6 % ID g^−1
Biodistribution, Pancreas ([3]; 24 h p.i., i.v. 0.25 MBq): 9.6 ± 3.6 % ID g^−1
Biodistribution, Skin ([3]; 24 h p.i., i.v. 0.25 MBq): 2.7 ± 0.7 % ID g^−1
Biodistribution, Small intestine ([3]; 24 h p.i., i.v. 0.25 MBq): 8.7 ± 0.9 % ID g^−1
Biodistribution, Spleen ([3]; 24 h p.i., i.v. 0.25 MBq): 42.8 ± 10.7 % ID g^−1
Biodistribution, Stomach ([3]; 24 h p.i., i.v. 0.25 MBq): 4.5 ± 2.3 % ID g^−1
Biodistribution, Tumor (MDA-MB-231) ([3]; 24 h p.i., i.v. 0.25 MBq): 11.4 ± 1.8 % ID g^−1
Biodistribution, Blood ([3]; 48 h p.i., i.v. 0.25 MBq): 2 ± 1.2 % ID g^−1
Biodistribution, Bone ([3]; 48 h p.i., i.v. 0.25 MBq): 2.2 ± 0.4 % ID g^−1
Biodistribution, Heart ([3]; 48 h p.i., i.v. 0.25 MBq): 3.8 ± 0.6 % ID g^−1
Biodistribution, Kidney ([3]; 48 h p.i., i.v. 0.25 MBq): 8 ± 1.8 % ID g^−1
Biodistribution, Large intestine ([3]; 48 h p.i., i.v. 0.25 MBq): 3.7 ± 1 % ID g^−1
Biodistribution, Liver ([3]; 48 h p.i., i.v. 0.25 MBq): 8.5 ± 1.6 % ID g^−1
Biodistribution, Lung ([3]; 48 h p.i., i.v. 0.25 MBq): 6.6 ± 0.7 % ID g^−1
Biodistribution, Muscle ([3]; 48 h p.i., i.v. 0.25 MBq): 1.1 ± 0.1 % ID g^−1
Biodistribution, Pancreas ([3]; 48 h p.i., i.v. 0.25 MBq): 3.1 ± 0.2 % ID g^−1
Biodistribution, Skin ([3]; 48 h p.i., i.v. 0.25 MBq): 2 ± 0.8 % ID g^−1
Biodistribution, Small intestine ([3]; 48 h p.i., i.v. 0.25 MBq): 4.8 ± 1.3 % ID g^−1
Biodistribution, Spleen ([3]; 48 h p.i., i.v. 0.25 MBq): 21.3 ± 6.5 % ID g^−1
Biodistribution, Stomach ([3]; 48 h p.i., i.v. 0.25 MBq): 2.1 ± 0.5 % ID g^−1
Biodistribution, Tumor (MDA-MB-231) ([3]; 48 h p.i., i.v. 0.25 MBq): 5.5 ± 2.1 % ID g^−1

DCAWH N GELVWCT NH2 (disulfide) [FITC]
Labeled mAb (trastuzumab [1]): 95%
Selectivity Fc/Fab (trastuzumab [1]): Fc selective

PNU-159682
Cytotoxicity relative to doxorubicin [4]: more than thousandfold increased cytotoxicity compared to doxorubicin
Labeled mAb (trastuzumab [1]): 46%
Selectivity Fc/Fab (trastuzumab [1]): 5.40

DCAWH N GELVWCT NH2 (disulfide) [DM4]
Labeled mAb (trastuzumab [1]): 68%
Selectivity Fc/Fab (trastuzumab [1]): 6.80

DCAWH N GELVWCT NH2 (disulfide) [DM1]
Labeled mAb (trastuzumab [1]): 73%
Selectivity Fc/Fab (trastuzumab [1]): 5.70

O=C(O)CN1CCN(CC(=O)O)CCN(CC(=O)ON2C(=O)CCC2=O)CCN(CC(=O)O)CC1 [DOTA-NHS]
Labeled mAb (trastuzumab [5]): 73%
Selectivity Fc/Fab (trastuzumab [5]): 1.46
